Experimental data taken from article PMC4518544 (Journal of medicinal chemistry, 2015).
“Also recorded” adds a separate entry of the source. Where two headings read alike, the source gives them in different places.

Columns and labels:
[1] = target: Hsp90β (Homo sapiens, UniProt P08238); assay: FP competition binding assay, Hsp90β
[2] = target: T1, Grp94 (Canis lupus familiaris, UniProt P41148); assay: FP competition binding assay, Grp94; parameters: species or system Canine; settings: for decrease in affinity for Grp94 of N3-substituted compounds: compared to the N9-series; for Hsp90α/Grp94: ratio of IC50 values, Table 4; for diminished potency for Grp94 on substitution of N3 with C: relative to 18a and 18c; for decrease in Grp94 activity on linker substitution: relative to S-linked 9g
T1 sequence (P41148 22-804): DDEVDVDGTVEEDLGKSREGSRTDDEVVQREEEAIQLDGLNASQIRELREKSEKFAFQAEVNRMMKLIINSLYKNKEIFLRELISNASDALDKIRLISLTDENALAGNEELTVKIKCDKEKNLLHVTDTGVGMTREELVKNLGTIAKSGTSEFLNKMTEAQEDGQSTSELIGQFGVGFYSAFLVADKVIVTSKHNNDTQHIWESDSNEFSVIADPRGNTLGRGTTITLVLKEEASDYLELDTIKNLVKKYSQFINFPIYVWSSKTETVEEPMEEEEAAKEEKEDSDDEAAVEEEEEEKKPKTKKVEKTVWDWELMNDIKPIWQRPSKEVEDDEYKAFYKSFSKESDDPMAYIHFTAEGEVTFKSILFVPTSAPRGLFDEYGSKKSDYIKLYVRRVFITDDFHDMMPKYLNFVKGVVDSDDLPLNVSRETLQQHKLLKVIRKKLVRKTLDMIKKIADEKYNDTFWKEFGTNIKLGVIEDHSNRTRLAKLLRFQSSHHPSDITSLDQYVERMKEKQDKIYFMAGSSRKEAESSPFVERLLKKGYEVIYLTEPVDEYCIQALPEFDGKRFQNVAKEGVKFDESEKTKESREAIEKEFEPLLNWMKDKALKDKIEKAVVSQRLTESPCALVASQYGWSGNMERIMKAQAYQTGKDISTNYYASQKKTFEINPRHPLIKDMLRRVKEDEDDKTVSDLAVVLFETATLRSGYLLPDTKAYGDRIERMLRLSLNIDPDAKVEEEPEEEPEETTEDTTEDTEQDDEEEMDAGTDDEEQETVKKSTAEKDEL

[3] = target: Hsp90α (Homo sapiens, UniProt P07900); assay: FP competition binding assay, Hsp90α
[4] = system: HER2; assay: Immunoblotting of HER2 in SKBr3 cells; format: cell-based
Method in brief: (§1)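 SKBr3 cells were treated 24 h with DMSO or test compound and lysed in RIPA buffer (pH 7.4) with protease inhibitors. Protein was measured by BCA, and 5–50 μg was run on SDS–PAGE and transferred to nitrocellulose. Blots were probed for HER2 (1:500), Hsp70 (1:2500), cleaved PARP (1:2500) and β-actin (1:3000), then HRP secondary, ECL and film, with densitometry. Triplicate experiments.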

[5] = system: Hsp70; assay: Immunoblotting of Hsp70 in SKBr3 cells; format: cell-based
Method in brief: as §1

[6] = system: cleaved PARP; assay: Immunoblotting of cleaved PARP in SKBr3 cells; format: cell-based; settings: 100 μM
Method in brief: as §1

[7] = system: SKBr3 cells; assay: CellTiter-Glo cell viability assay; format: cell-based; settings: 100 μM, 72 h
Method in brief: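 SKBr3 cells were grown in McCoy's 5A with 10% FBS at 37 °C under CO2, then treated 72 h with vehicle or test compound in quadruplicate wells. Viable cells were measured by CellTiter-Glo ATP luminescence. Points are means, n = 4.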

[8] = system: HER2-overexpressing SKBr3 cells; settings: cited from earlier work
[9] = target: T1, Grp94; settings: cited from earlier work
[10] = system: scanEDGE 97 kinase panel; assay: scanEDGE kinase competition binding panel; settings: 10 μM
Method in brief: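 Competition binding panel. Kinase, biotinylated-ligand streptavidin beads and test compound (from 40× DMSO stocks) were incubated 1 h at room temperature in binding buffer with 6 mM DTT. Beads were washed and eluted 30 min with 0.5 μM free ligand. Eluted kinase was measured by qPCR.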

[11] = system: TLR9; assay: TLR9 assay in transfected HEK 293T cells; format: cell-based; settings: 24 h treatment
Method in brief: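 HEK 293T cells were transfected with HA-tagged human TLR9 and split onto chamber slides 24 h later, then treated 24 h at varying concentrations. Cells were fixed (4% paraformaldehyde, 20 min), permeabilized (0.1% Triton X-100, 10 min) and blocked (3% BSA, 30 min). Staining used anti-HA (1:250, 1 h) or normal rabbit IgG, then Cy3 anti-rabbit (1:400), with DAPI mounting. Confocal imaging; fluorescence intensity was normalized to cell number.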

[12] = system: CpG induced TNF-α production; assay: TNFα ELISA, Raw264.7 cells stimulated with CpG; format: cell-based, mouse; settings: 18 h treatment
[13] = system: TNFα production in cells stimulated by LPS; assay: TNFα ELISA, Raw264.7 cells stimulated with LPS; format: cell-based, mouse; settings: Hsp90-mediated effect
[14] = system: IGF-II secretion by differentiated myoblasts; assay: C2C12 differentiation and IGF-II secretion assay; format: cell-based, mouse; settings: 24 h treatment
Method in brief: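 C2C12 mouse myoblasts kept in DMEM with 10% FBS. Differentiation was induced by switching to DMEM with 2% horse serum (36–48 h). After the switch, cells were treated 24 h. Medium was incubated overnight at 4 °C in anti-IGF-II-coated ELISA wells, then detected with biotinylated anti-IGF-II, HRP-streptavidin and TMB. Read at 450 nm and quantified against a recombinant IGF-II standard curve.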

[15] = Aqueous solubility; format: physicochemical; settings: water
[16] = target: Grp94; settings: read-out: Kd for Grp94; cited from earlier work

Sequence of Hsp90β (P08238 whole entry): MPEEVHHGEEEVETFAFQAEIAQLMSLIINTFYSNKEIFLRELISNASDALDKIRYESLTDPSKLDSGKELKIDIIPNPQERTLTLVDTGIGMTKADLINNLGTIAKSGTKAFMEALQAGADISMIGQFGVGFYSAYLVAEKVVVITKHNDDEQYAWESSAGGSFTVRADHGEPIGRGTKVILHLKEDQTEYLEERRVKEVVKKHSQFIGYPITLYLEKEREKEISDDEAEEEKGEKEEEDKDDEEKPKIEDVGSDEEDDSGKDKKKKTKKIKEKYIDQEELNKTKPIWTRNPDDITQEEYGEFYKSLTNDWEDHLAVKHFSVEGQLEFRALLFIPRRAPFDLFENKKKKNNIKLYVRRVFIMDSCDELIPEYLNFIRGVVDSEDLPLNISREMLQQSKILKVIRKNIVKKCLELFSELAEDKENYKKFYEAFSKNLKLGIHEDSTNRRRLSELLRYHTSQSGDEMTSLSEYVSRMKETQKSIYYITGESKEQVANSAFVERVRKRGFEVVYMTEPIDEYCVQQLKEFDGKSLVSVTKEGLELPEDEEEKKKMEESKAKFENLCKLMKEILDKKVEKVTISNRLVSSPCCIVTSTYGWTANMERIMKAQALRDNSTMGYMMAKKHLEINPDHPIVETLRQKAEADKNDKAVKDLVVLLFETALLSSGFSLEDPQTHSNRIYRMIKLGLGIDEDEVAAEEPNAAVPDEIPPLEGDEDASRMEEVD

## C#CCCCn1cnc(N)c2nc(Sc3cc(Cl)cc(Cl)c3)nc1-2 [9n′, 8-(3,5-Dichlorophenylthio)-3-(pent-4-ynyl)-3H-purin-6-amine]
[1]; read-out: IC50 Hsp90β, FP competition, Cy3B-GM probe
  IC50: > 100 µM
[2]
  decrease in affinity for Grp94 of N3-substituted compounds: 10–400 fold
[2]; read-out: IC50 Grp94, FP competition, Cy3B-GM probe
  IC50: 100 ± 8 µM

## C#CCCCn1cnc(N)c2nc(Sc3ccccc3CO)nc1-2 [9c′, (2-(6-Amino-3-(pent-4-ynyl)-3H-purin-8-ylthio)phenyl)methanol]
[2]
  IC50: > 100 µM

## C#CCCCn1cnc(N)c2nc(Sc3cc(C)cc(C)c3)nc1-2 [9q′, 8-(3,5-Dimethylphenylthio)-3-(pent-4-ynyl)-3H-purin-6-amine]
[2]
  IC50: > 100 µM

## C#CCCCn1cnc(N)c2nc(Sc3ccccc3OC(F)(F)F)nc1-2 [9d′, 3-(Pent-4-ynyl)-8-(2-(trifluoromethoxy)phenylthio)-3H-purin-6-amine]
[2]
  IC50: > 100 µM

## C#CCCCn1cnc(N)c2nc(Sc3cc(C(F)(F)F)ccc3Cl)nc1-2 [9m′, 8-(2-Chloro-5-(trifluoromethyl)phenylthio)-3-(pent-4-ynyl)-3H-purin-6-amine]
[3]
  IC50: > 100 µM
[1]
  IC50: > 100 µM
[2]
  IC50: > 100 µM

## CC(C)NCCCn1c(Sc2cc3c(cc2N(C)C)OCO3)nc2c(N)ncnc21 [18g]
[2]
  loss of affinity for Grp94 compared to PU-H71 (5): 10 fold
  lower affinity for Grp94 compared to Hsp90α: ~ 3 fold

## C#CCCCCn1c(Sc2cc(Cl)cc(Cl)c2)nc2c(N)ncnc21 [13b, 8-((3,5-Dichlorophenyl)thio)-9-(hex-5-yn-1-yl)-9H-purin-6-amine]
[2]; relative to 9n, chain length five to six carbons
  decrease in potency for Grp94: approximately 3 fold

## COC(=O)c1c(O)cc(O)c(Cl)c1CCc1nccn1Cc1ccccc1 [compound 3]
[4]; SKBr3 cells, 100 μM
  HER2 level: possibly a slight reduction in HER2
[4]; up to 10 μM
  effect in SKBr3 cells: no effect
[5]; 100 μM
  Hsp70 induction: Hsp70 induction
[6]
  PARP cleavage: minor PARP cleavage
[7]
  cell viability: cellular toxicity
[8]
  antiproliferative effects against SKBr3 cells: lacked antiproliferative effects

## C#CCCCn1cnc(N)c2nc(Sc3c(C)cc(C)cc3C)nc1-2 [9w′, 8-(Mesitylthio)-3-(pent-4-ynyl)-3H-purin-6-amine]
[2]
  IC50: 20 ± 5 µM
  decrease in affinity for Grp94 of N3-substituted compounds: 10–400 fold
  Hsp90α/Grp94: >5 µM

## C#CCCCn1cnc(N)c2nc(Sc3cc(Cl)ccc3Cl)nc1-2 [9k′, 8-(2,5-Dichlorophenylthio)-3-(pent-4-ynyl)-3H-purin-6-amine]
[2]
  IC50: 35.3 ± 5 µM
  decrease in affinity for Grp94 of N3-substituted compounds: 10–400 fold

## CC(C)NCCCn1c(Sc2cc(Cl)cc(Cl)c2)nc2c(N)nccc21 [18e, 2-((3,5-Dichlorophenyl)thio)-1-(3-(isopropylamino)propyl)-1H-imidazo[4,5-c]pyridin-4-amine]
[2]
  diminished potency for Grp94 on substitution of N3 with C: 5–8 fold

## C#CCCCn1c(S(=O)(=O)c2ccc(Cl)cc2Cl)nc2c(N)ncnc21 [14b, 8-((2,4-Dichlorophenyl)sulfonyl)-9-(pent-4-yn-1-yl)-9H-purin-6-amine]
[2]
  decrease in Grp94 activity on linker substitution: ~ 40 fold

## C#CCCCn1cnc(N)c2nc(Sc3ccc(C)cc3C)nc1-2 [compound 4, 8-(2,4-Dimethylphenylthio)-3-(pent-4-ynyl)-3H-purin-6-amine]
[3]
  IC50: > 250 µM

## C#CCCCn1cnc(N)c2nc(Sc3ccc(OC)cc3OC)nc1-2 [9j′, 8-(2,4-Dimethoxyphenylthio)-3-(pent-4-ynyl)-3H-purin-6-amine]
[2]
  IC50: > 100 µM

## C#CCCCn1cnc(N)c2nc(Sc3ccc(Cl)cc3Cl)nc1-2 [9g′, 8-(2,4-Dichlorophenylthio)-3-(pent-4-ynyl)-3H-purin-6-amine]
[2]
  IC50: 2.37 ± 0.79 µM
  decrease in affinity for Grp94 of N3-substituted compounds: 10–400 fold
  Hsp90α/Grp94: >210 µM

## CC(C)NCCCn1cnc(N)c2nc(Sc3cc(Cl)cc(Cl)c3)nc1-2 [18c′, 8-((3,5-Dichlorophenyl)thio)-3-(3-(isopropylamino)propyl)-3H-purin-6-amine]
[2]
  decrease in affinity for Grp94 of N3-substituted compounds: 10–400 fold
  Hsp90α/Grp94: >39 µM

## CN(C)c1cc2c(cc1Sc1nc3c(N)nccc3n1CCNCC(C)(C)C)OCO2 [compound 22]
[9]
  lower affinity for Grp94 than for Hsp90α or Hsp90β: ~ 6 fold

## CC(C)NCCCn1c(Sc2cc(Cl)cc(Cl)c2)nc2c(N)ncnc21 [18c, 8-((3,5-Dichlorophenyl)thio)-9-(3-(isopropylamino)propyl)-9H-purin-6-amine]
[2]
  selectivity for Grp94 over Hsp90α/β: > 100 fold
[10]
  interaction with kinase panel: inert
[11]
  expression of TLR9 in the post-ER compartment: dose-dependently inhibited
[12]
  CpG induced TNF-α production: dose-dependently inhibited
[13]
  TNFα production in cells stimulated by LPS: lack of activity
[14]
  IGF-II secretion by differentiated myoblasts: dose-dependently inhibited
[4]; HER2 overexpressing breast cancer cells, 24 h
  steady-state levels of HER2 kinase: reduced
[5]; 24 h
  Hsp70 induction: no Hsp70 induction; also recorded: did not modulate
[15]
  solubility: > 10000 µg/mL
[8]
  growth of SKBr3 cells: growth impairment

## C#CCCCn1cnc(N)c2nc(Sc3ccccc3OC)nc1-2 [9b′, 8-(2-Methoxyphenylthio)-3-(pent-4-ynyl)-3H-purin-6-amine]
[2]
  IC50: > 100 µM

## C#CCCCn1c(Oc2ccc(Cl)cc2Cl)nc2c(N)ncnc21 [14c, 8-(2,4-Dichlorophenoxy)-9-(pent-4-yn-1-yl)-9H-purin-6-amine]
[2]
  decrease in Grp94 activity on linker substitution: 4–6 fold

## C#CCCCn1c(Cc2ccc(Cl)cc2Cl)nc2c(N)ncnc21 [14d, 8-(2,4-Dichlorobenzyl)-9-(pent-4-yn-1-yl)-9H-purin-6-amine]
[2]
  decrease in Grp94 activity on linker substitution: 4–6 fold

## C#CCCCn1cnc(N)c2nc(Sc3cc(C)ccc3C)nc1-2 [9l′, 8-(2,5-Dimethylphenylthio)-3-(pent-4-ynyl)-3H-purin-6-amine]
[2]
  IC50: > 100 µM

## CC(C)NCCCn1c(Sc2ccc(Cl)cc2Cl)nc2c(N)nccc21 [18d, 2-((2,4-Dichlorophenyl)thio)-1-(3-(isopropylamino)propyl)-1H-imidazo[4,5-c]pyridin-4-amine]
[2]
  diminished potency for Grp94 on substitution of N3 with C: 5–8 fold

## C#CCCCn1cnc(N)c2nc(Sc3cc(Cl)c(Cl)cc3Cl)nc1-2 [9v′, 3-(Pent-4-ynyl)-8-(2,4,5-trichlorophenylthio)-3H-purin-6-amine]
[2]
  IC50: 2.08 µM
  decrease in affinity for Grp94 of N3-substituted compounds: 10–400 fold
  Hsp90α/Grp94: >48 µM

## C#CCCCn1cnc(N)c2nc(Sc3ccccc3Cl)nc1-2 [9a′, 8-(2-Chlorophenylthio)-3-(pent-4-ynyl)-3H-purin-6-amine]
[2]
  IC50: 100 ± 10 µM
  decrease in affinity for Grp94 of N3-substituted compounds: 10–400 fold

## 5′-N-ethylcarboxamidoadenosine [NECA]
[16]
  Kd: 0.2 µM
